procasp7 counter = procaspase-7 activators, primary screen, counter-screen for procaspase-3 activator project, biochemical, absorbance, HTS, human; activation, % at 8.5 µM; 330,000 compounds, 0.093% hits; recombinant procaspase-7, Ac-DEVD-pNA absorbance 405 nm; D23A/D198A/D206A triple mutant, cannot self-cleave; scale: DMSO 0, 5 µM enzyme 100; Caspase-7 (Homo sapiens), P55210;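 active = percent activation above the screen-wide mean plus 3 SD, cut at about 25% in these data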
Target sequence (P55210 whole entry D23A/D198A/D206A): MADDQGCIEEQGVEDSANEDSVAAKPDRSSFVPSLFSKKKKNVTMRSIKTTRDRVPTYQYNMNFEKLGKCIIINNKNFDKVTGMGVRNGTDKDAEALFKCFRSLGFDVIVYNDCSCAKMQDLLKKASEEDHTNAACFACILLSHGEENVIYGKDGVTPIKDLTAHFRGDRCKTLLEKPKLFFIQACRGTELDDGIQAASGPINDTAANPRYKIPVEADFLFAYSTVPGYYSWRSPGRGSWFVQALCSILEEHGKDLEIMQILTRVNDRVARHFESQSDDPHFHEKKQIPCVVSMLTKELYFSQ
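Material: Procaspase-7 triple mutant (PC-7 D3A) | Quantity: 2 µM procaspase-7 mutant as dispensed | Reagent: DEVD-pNA substrate | Times: 1 h preincubation, 2 h reaction | Technique: 405 nm absorbance of p-nitroaniline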
PKA-R1A act = activators of PKA-R1A holoenzyme, primary screen, biochemical, fluorescence polarization, Cy5-IP20, bovine R1A, mouse PKAc; AID 504707, 2011; PKA-R1A dissociation; scaled: DMSO 0%, 113 µM cGMP 100%; 340,000 compounds, 0.083% hits; activation, % at 11.4 µM; cAMP-dependent protein kinase type I-alpha regulatory subunit (Bos taurus) + …;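 active = percent activation above the mean of all tested compounds plus 3 SD, cut at about 19% in these data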;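 note: higher means more PKAc released from R1A so a rise in polarization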
procasp3 activ = activators of human procaspase-3 D3A mutant, primary screen, biochemical, absorbance, PC-3 D3A mutant, single concentration; Caspase-3 (Homo sapiens), P42574; recombinant procaspase-3 D3A, Ac-DEVD-pNA absorbance 405 nm; activation, % at 8.5 µM; 330,000 compounds, 0.11% hits;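 active = activation above the mean of all tested compounds plus 3 SD, cut at about 21% in these data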;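 note: 0% = DMSO alone and 100% = DMSO wells spiked with extra 5 µM PC-3 D3A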
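System: Procaspase-3 D3A mutant. Medium: Zinc-free 300 mM NaCl, 50 mM HEPES, 0.01% Triton X-100. Schedule: 1 h preincubation plus 2 h reaction at 25 °C. Measured by: 405 nm absorbance of p-nitroaniline, reads at 0 and 120 min. Read-out: percent activation relative to control range.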
PKA-R2B activ = activators of PKA-R2B holoenzyme, primary screen, biochemical, fluorescence polarization, Cy5-IP20, human. 340,000 compounds, 0.079% hits. PKA-R2B holoenzyme dissociation; R2B truncated from residue 108, S112A mutant; 0% DMSO only, 100% 113 µM cGMP. activation, % at 11.4 µM. cAMP-dependent protein kinase catalytic subunit beta (Homo sapiens) + cAMP-dependent …;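 active = activation above a cutoff set at the mean over all compounds plus 3 SD, cut at about 18% in these data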;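 note: higher means more holoenzyme dissociation and a rise in polarization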
R1A FP artifact = FP signal interference without PKA proteins, confirmation, artefact control for PKA-R1A activator project, biochemical, fluorescence polarization, triplicate. shares compounds with PKA-R1A act. Cy5-IP20 peptide alone, fluorescence polarization artifact counterscreen. activation, % at 11.4 µM. 280 compounds, 7% hits. AID 504799, 2011;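 active = mean activation over triplicate runs exceeds the adjusted cutoff derived for the parent primary screen, cut at about 19% in these data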;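 note: no PKA protein present so any polarization rise reflects compound interference; 0% = tracer peptide mix alone and 100% = mix with added PKA catalytic subunit; higher means stronger polarization artifact and likely false positive in parent screen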
PKA-R1A confirm = activators of PKA-R1A holoenzyme, confirmation, biochemical, fluorescence polarization, Cy5-IP20, triplicate; shares compounds with PKA-R1A act; PKA-R1A holoenzyme dissociation; activation, % at 11.4 µM; 280 compounds, 9% hits;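 active = mean activation over replicate wells exceeds the adjusted hit threshold taken from the earlier primary screen, cut at about 20% in these data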;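 note: 0% = holoenzyme mix with DMSO only and 100% = cGMP-activated control wells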
The depositor's hits bear a star. An excerpt weighted towards active compounds, which were near 0.29% of everything screened.

Screening C/C(=N\Nc1cc(N2CCCCC2)nc(C)n1)c1ccc(Br)cc1 returned procasp7 counter 1, PKA-R1A act -9, procasp3 activ -8 and PKA-R2B activ -3.
For Cc1ccc(-c2cc(C(=O)N3CCOCC3)no2)cc1 the results were procasp7 counter 5, PKA-R1A act 21*, procasp3 activ 3, PKA-R2B activ 5, R1A FP artifact 6 and PKA-R1A confirm 5.
For CC1CC(N(C(=O)c2ccco2)c2ccccc2)c2ccccc2N1C(=O)c1ccco1 (stereo not given) the results were procasp7 counter 9, PKA-R1A act 19*, procasp3 activ -2, PKA-R2B activ 0, R1A FP artifact 0 and PKA-R1A confirm 2.
`CCCS(=O)(=O)c1ccc(COC(=O)c2ccc(NC(C)=O)cc2)cc1` gave procasp7 counter 0, PKA-R1A act 22*, procasp3 activ 3, PKA-R2B activ 3, R1A FP artifact 0 and PKA-R1A confirm 7.
For c1ccc(Oc2ncnc3sccc23)cc1 the results were procasp7 counter -6, PKA-R1A act -6, procasp3 activ 1 and PKA-R2B activ 0.
O=C(COC(=O)C1CC(=O)N(Cc2ccco2)C1)Nc1ccc(F)cc1F (stereo not given) was read as procasp7 counter 3, PKA-R1A act 20*, procasp3 activ 11, PKA-R2B activ -8, R1A FP artifact -4 and PKA-R1A confirm -1.
For CC(=O)c1ccc(NC(=O)CSc2nc3nc(C)cc(C)n3n2)cc1 the results were procasp7 counter -3, PKA-R1A act 19*, procasp3 activ 2, PKA-R2B activ 2, R1A FP artifact 0 and PKA-R1A confirm 1.
For COc1cc(OC)cc(-c2nc(-c3ccccc3OC)no2)c1 the results were procasp7 counter 10, PKA-R1A act 19*, procasp3 activ 13, PKA-R2B activ 12, R1A FP artifact 3 and PKA-R1A confirm 5.
CCN(C(=O)COC(=O)c1ccccc1Oc1ccccc1)c1c(N)n(Cc2ccccc2)c(=O)[nH]c1=O was read as PKA-R1A act -17 and PKA-R2B activ -11.

Assay outcomes: PubChem BioAssay, The Scripps Research Institute Molecular Screening Center
